{"source": "ChEMBL document CHEMBL1154695", "about": "(J Med Chem, 2009)", "key": {"[1]": {"experiment": "Chemical stability assessed as compound epimerization in potassium phosphate buffer of pH 7", "type": "physicochemical", "procedure,_shortened": "(§1)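 Start concentration 0.25 mg/mL, followed over time at pH 7 in water, pH 7 phosphate (0.05 M) or pH 9 borate (0.1 M). Aliquots were drawn at intervals and HPLC measured the parent and the P1-(R) epimer VRT-394. k_obs is the sum of the forward and reverse epimerization rate constants; relative rate is taken against pH 7 water.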"}, "Hepatitis C virus": {"tested_on": "Hepatitis C virus", "experiment": "Antiviral activity against HCV by viral replicon assay", "type": "functional, Hepacivirus hominis"}, "Plasma [2]": {"tested_on": "Plasma", "experiment": "Stability in human plasma assessed as conversion to VRT-394 at 10 uM after 1 hr", "type": "ADME, cell-free", "conditions": "1 µM, in the assay text read “1 uM” for “10 uM”"}, "[3]": {"experiment": "Inhibition of HCV NS3/4A protease", "design": "species or system Hepacivirus hominis"}, "Plasma [4]": {"tested_on": "Plasma", "experiment": "Stability in dog plasma relative to telaprevir", "type": "ADME, cell-free, Canis lupus familiaris", "procedure,_shortened": "(§2)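 Rat, dog or human plasma was preincubated at 37 °C and spiked from DMSO stock to a final 1 or 10 μM (final DMSO 1%), in triplicate with shaking. Control was 0.1 M potassium phosphate pH 7.4. Sampling was at 0–120 min (rat, dog) or 0–180 min (human, buffer). Samples were acidified, extracted with ethyl acetate and run on chiral LC-MS/MS (MRM). Epimerization was scored by initial rate and k_H/k_D.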"}, "Plasma [5]": {"tested_on": "Plasma", "experiment": "Stability in human plasma relative to telaprevir", "type": "ADME, cell-free", "procedure,_shortened": "as §2"}, "[6]": {"experiment": "Terminal half life in Sprague-Dawley rat at 10 mg/kg, po", "type": "ADME, organism-based", "design": "dose 10 mg/kg, route oral", "conditions": "in vivo, read-out: beta t1/2 (converted)", "procedure,_shortened": "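Male Sprague-Dawley rats with cannulas received 10 mg/kg by gavage at 1 mg/mL (10 mL/kg) in a solid dispersion (HPMC-AS/SLS) taken up in 1% HPMC-AS and 10% vitamin E TPGS. Blood was drawn from 0.25 to 24 h into EDTA; plasma was acidified and assayed by LC/MS/MS. Parameters came from noncompartmental analysis.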"}, "[7]": {"experiment": "Stability in potassium phosphate buffer of pH 7", "type": "physicochemical", "procedure,_shortened": "as §1"}, "[8]": {"experiment": "Stability in boric acid-potassium chloride buffer of pH 9", "type": "physicochemical", "procedure,_shortened": "as §1"}, "Plasma [9]": {"tested_on": "Plasma", "experiment": "Stability in rat plasma relative to telaprevir", "type": "ADME, cell-free", "procedure,_shortened": "as §2"}, "Plasma [10]": {"tested_on": "Plasma", "experiment": "Stability in human plasma assessed as conversion to VRT-394 at 1 uM after 1 hr"}, "[11]": {"experiment": "Stability in rat plasma assessed as compound epimerization at 10 uM", "type": "ADME, cell-free", "procedure,_shortened": "as §2"}}, "data": [{"smiles": "CCC[C@H](NC(=O)[C@@H]1[C@H]2CCC[C@H]2CN1C(=O)[C@@H](NC(=O)[C@@H](NC(=O)c1cnccn1)C1CCCCC1)C(C)(C)C)C(=O)C(=O)NC1CC1", "values": [{"measurement": "half-life", "setting": "[1]", "value": 35, "unit": "h"}, {"measurement": "IC99", "setting": "Hepatitis C virus", "value": 3.3, "unit": "µM"}, {"measurement": "Activity", "setting": "Plasma [2]", "value": 35, "unit": "%"}]}, {"smiles": "[2H][C@@](CCC)(NC(=O)[C@@H]1[C@H]2CCC[C@H]2CN1C(=O)[C@@H](NC(=O)[C@@H](NC(=O)c1cnccn1)C1CCCCC1)C(C)(C)C)C(=O)C(=O)NC1CC1", "values": [{"measurement": "Ki", "setting": "[3]", "value": 20, "unit": "nM"}, {"measurement": "Activity", "setting": "Plasma [4]", "value": "Stable"}, {"measurement": "Activity", "setting": "Plasma [5]", "value": "Stable"}, {"measurement": "half-life", "setting": "[6]", "value": 1.5, "unit": "h"}, {"measurement": "IC99", "setting": "Hepatitis C virus", "value": 4, "unit": "µM"}, {"measurement": "Activity", "setting": "[7]", "value": "Stable"}, {"measurement": "Activity", "setting": "[8]", "value": "Stable"}, {"measurement": "Activity", "setting": "Plasma [9]", "value": "Stable"}, {"measurement": "Activity", "setting": "Plasma [10]", "value": 10, "unit": "%"}, {"measurement": "half-life at 10 µM", "setting": "[11]", "value": "> 4", "unit": "h"}]}, {"smiles": "CCC[C@@H](NC(=O)[C@@H]1[C@H]2CCC[C@H]2CN1C(=O)[C@@H](NC(=O)[C@@H](NC(=O)c1cnccn1)C1CCCCC1)C(C)(C)C)C(=O)C(=O)NC1CC1", "values": [{"measurement": "Ki", "setting": "[3]", "value": "> 1000", "unit": "nM"}]}]}
